# Assay outcomes from PubChem.
# Lmaj promast = reduces viability of Leishmania major promastigotes; inhibition, % at 10 µM; AID 1063; hit rate 9% among 200,000; resazurin fluorescence viability; in the data active = inhibition above about 50%;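 also: promastigotes grown with compound for 44 hours at 28 °C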
# b-catenin transl = alters nuclear translocation of beta-catenin in HeLa cells; immunofluorescence imaging; nuclear translocation activity, % at 5 µM; hit rate 0.3% among 190,000; AID 1665;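 active = nuclear translocation activity above 50% at 5 µM, with a well cell count of 50 or more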;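 also: per-cell ratio of nuclear to cytoplasmic median beta-catenin stain intensity; plate controls were DMSO negative control for no effect and GSK-3 inhibitor IX positive control for full effect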
#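 Test system: human HeLa cells, native beta-catenin. Compound dosing: 5 µM primary single dose, 0.1% DMSO, 0.02–20 µM confirmation series. Incubation: compound exposure 24 h at 37°C. Detection: beta-catenin immunostaining with DAPI counterstain, 20x imaging, 6 fields/well. Read-out basis: Nuclear/cytoplasmic beta-catenin signal ratio, % activation.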
# MT stabilizer = stabilizes microtubules in HeLa cells; HeLa tubulin immunostaining HCS, 24 h; share of cells brighter than vehicle mean+2SD; % tubulin-high responders, % at 10 µM; hit rate 0.83% among 200,000; AID 2205;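 active = plate Z-score above 3 for both tubulin-high and condensed-nucleus cell shares, with cell loss under 80%, at 10 µM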;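 also: anti alpha tubulin signal scored within the nucleus-defined area of each cell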
# Dynein transport = blocks dynein driven cargo transport along microtubules. 3617.4 mouse cells, GR-EGFP nuclear translocation imaging; test concentration mostly 20 µM; stimulated with dexamethasone, 1 µM; stronger effect = lower value. z-score, hits read low. hit rate 0.47% among 220,000;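 active = plate z-score of nuclear minus cytoplasmic receptor signal below a set negative limit, without overly bright fluorescence or cell loss, cut at about -3.5 in these data, passing the limit was not always enough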;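 also: z-score of nuclear minus cytoplasmic ring GR-EGFP intensity difference per well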
#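 Buffer or medium: tetracycline-free induction medium containing charcoal-stripped FBS / Reagent: dexamethasone agonist, 1.0 µM final, for 30 min / Technique: automated 10x imaging of fixed Hoechst-stained cells / Times: induction 48 h, compound 1 h, agonist 30 min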
# CHOP inh = CHOP inhibition in unfolded protein response; CHO-K1 CHOP-promoter luciferase, tunicamycin-induced, 15-18 h; inhibition, % at 10 µM; hit rate 3.8% among 220,000; AID 2732;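 active = compounds that reduced the stress-induced luciferase reporter signal by more than about 70% of percent inhibition, limit read from the data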;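 also: 0% = tunicamycin plus vehicle and 100% = wells without tunicamycin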
# Autophagy HCS = alters autophagy in cells; MEF GFP-LC3 puncta imaging; test concentration mostly 10 µM; calls only at 10 µM (by protocol); hit rate 0.98% among 190,000; AID 463193;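 active = percentage of spot-positive cells more than 3 SD above its plate mean, without a fluorescence outlier flag or 80% toxicity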;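 also: spot-positive cell cutoff set from DMSO-treated cells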
# * marks the source's active call; other numbers are inactive results; i = inactive; . = no result shown; + = active, no number. A selection: hits, their analogues and other compounds. The true share with any hit is near 12%.
SMILES,Lmaj promast,b-catenin transl,MT stabilizer,Dynein transport,CHOP inh,Autophagy HCS
CN(C)CCn1c(=N)n(CC(O)c2ccc(Cl)c(Cl)c2)c2ccccc21 (stereo unspecified),100*,-2,2,0.13,-16,i
Cc1cc2cc(CN(Cc3cccs3)C(=S)NCC3CCCO3)c(=O)[nH]c2cc1C (stereo unspecified),96*,0,2,0.82,11,i
O=C(O)CCS(=O)(=O)c1ccccc1Cl,-5,0,2,-0.13,0,i
NNc1nc(NCc2ccccc2)nc(N2CCOCC2)n1,-1,2,4,0.061,10,i
Clc1cccc(-c2cc3nc4c(c(N5CCNCC5)n3n2)CCCC4)c1,101*,4,7,-2.8,16,+
CCOc1c(CNc2nnnn2C)cccc1OC,-6,-3,3,-1.1,19,i
COc1ccc(CC2(CO)CCN(Cc3cnc(-c4ccccc4C)nc3)CC2)cc1,-5,0,1,-0.57,-2,i
Cc1ccc(Nc2c(-c3ccccc3O)nc3cnccn23)cc1,79*,0,4,0.33,49,i
OCCNCC(O)Cn1c2ccccc2c2ccccc21 (stereo unspecified),28,4,6,1.2,-9,+
Cn1cc(CN2CCCC(CO)(Cc3ccccc3)C2)cn1 (stereo unspecified),77*,1,3,-0.15,6,i
O=C(NNC(=O)c1cccc(Br)c1)Nc1ccc(Cl)cc1,-1,-4,3,-0.41,25,i
O=[N+]([O-])c1ccc2nnn(O)c2c1,-7,-2,3,-0.73,-2,i
Cc1c(CCOC(=O)CC23CC4CC(CC(C)(C4)C2)C3)sc[n+]1CC(=O)c1ccccc1,92*,1,2,-4.2,54,i
COc1ccccc1NC(=O)Cc1noc(CSc2n[nH]c(N)n2)n1,-1,-2,4,0.37,7,i
COc1ccc(CC2(CO)CCN(Cc3cnn(-c4ccccc4OC)c3)CC2)cc1,21,-2,4,0.42,17,i
CC(NC(=O)CSc1ncccc1C(=O)O)C1CC2CCC1C2 (stereo unspecified),.,0,.,-1.1,20,.
Cc1cc(Cn2ccnc2)c(C)cc1Cn1ccnc1,98*,-1,43*,-0.35,12,i
CCOC(=O)C1=C(CN2CCC(C)CC2)NC(=O)NC1c1ccc(Cl)cc1 (stereo unspecified),28,.,2,2.6,87*,i
C=CCN1C(=O)/C(=C/c2ccc(OCC(=O)O)cc2)S/C1=N/c1nccs1,-5,-1,3,2.8,17,i
CCOCCCNC(=O)/C(C#N)=C/c1ccc(-c2ccc(S(=O)(=O)N3CCOCC3)cc2)o1,18,2,11,0.79,-7,i
COc1ccc(OC)c(NC(=O)NCCc2cccc(Cl)c2)c1,5,0,1,0.45,10,i
COCCCNCCOCCOc1ccc(C)cc1Br,90*,-2,2,0.9,3,i
C=CCNc1nc(Nc2ccc(-c3nc4ccccc4o3)cc2)nc(N2CCOCC2)n1,98*,.,1,-0.017,18,i
Cc1ccc2c(c1)-c1c(ssc1=S)C(C)(C)N2C(=O)c1ccco1,33,-2,37*,0.65,15,i
COc1cc(SC#N)ccc1N=Cc1c(C)[nH]n(-c2cccc3ccccc23)c1=O,18,-2,2,-0.33,21,i
SMILES,Lmaj promast,b-catenin transl,MT stabilizer,Dynein transport,CHOP inh,Autophagy HCS
CCOC(=O)CN(C(=O)CSc1nnc(Cc2ccccc2)n1-c1ccc(C)cc1)c1ccccc1,99*,1,3,-0.34,19,i
O=C(NCCc1c[nH]c2ccccc12)Nc1ccccc1,40,0,3,-1.3,24,i
Cc1c(Cl)ccc2c1NC(=O)[C@]21N[C@@H](Cc2ccccc2)[C@H]2C(=O)N(c3ccc(F)cc3)C(=O)[C@H]21,35,0,2,0.18,62,i
Clc1cccc(-c2cc3nc4c(c(NCc5ccco5)n3n2)CCCC4)c1,53*,3,2,0.4,11,i
Cc1ccc(C(=O)Nc2cccc([N+](=O)[O-])c2)cc1S(=O)(=O)Nc1ccc(NC(=O)c2ccccc2)cc1,62*,-5,2,-0.059,-18,i
CCc1nnc(NC(=O)COc2ccccc2[N+](=O)[O-])s1,.,1,.,0.78,0,.
O=C(COC(=O)c1ccc(-c2ccc([N+](=O)[O-])cc2)o1)NC(=O)NC12CC3CC(CC(C3)C1)C2,98*,.,2,0.52,26,i
Cc1ccc(S(=O)(=O)NCCNC(=O)N2CCOCC2)cc1,-3,-6,4,0.94,2,i
O=C(COc1ccccc1[N+](=O)[O-])N1CCC(Cc2ccccc2)CC1,8,1,2,0.29,20,i
O=C(CSc1nc(-c2ccccc2)nc2c1Cc1ccccc1O2)Nc1ccc(C(=O)O)cc1,-11,3,6,0.37,77*,i
O=c1c(Cl)c(Nc2cccc(Cl)c2)cnn1-c1nc2ccccc2s1,56*,0,2,2.5,-2,i
Cc1ccc(S(=O)(=O)NCC(=O)Nc2ccc(C(F)(F)F)cc2)cc1,-3,1,2,1.2,92*,i
Clc1ccc(-c2csc(=Nc3cccnc3)n2CCCn2ccnc2)cc1Cl,99*,-3,3,0.6,69,+
Cc1ccc2nc(SCC(=O)N3c4ccccc4CC3C)c(C)cc2c1 (stereo unspecified),16,.,2,-0.15,78*,i
CN1CCN(/N=C/c2c3ccccc3c(Cl)c3ccccc23)CC1,66*,-3,5,1.3,27,i
O=C(c1cc2sccc2n1Cc1ccc(F)cc1)N1CCN(c2nc3ccccc3s2)CC1,84*,-2,2,-0.61,59,i
CC(C)OCC(O)CS(=O)Cc1ccccc1 (stereo unspecified),-3,.,1,-0.8,-14,i
COc1ccc(CC(=O)N(Cc2cc3cc(OC)ccc3[nH]c2=O)C(C)C)cc1,94*,-7,4,-0.37,16,i
COc1ccc(-n2c(SCc3ccc([N+](=O)[O-])cc3)nnc2-c2ccc(C)cc2)cc1,16,-2,5,0.6,22,i
O=c1c(Cl)c(N2CCN(S(=O)(=O)c3ccc(F)cc3)CC2)cnn1-c1cccc(Cl)c1,98*,.,1,1.5,7,i
c1ccc(CN2CCN(Cc3nnc(-c4ccccc4)o3)CC2)cc1,80*,-1,1,0.57,9,i
